A short description of data set [1]: Cytotoxicity against African green monkey Vero cells by MTS assay. Particulars: chlorocebus sabaeus. Type of data set: cell-based. The gist of the method: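 Uninfected Vero A cells were exposed to the same compound concentrations as the CHIKV antiviral plates and incubated 5 days at 37 °C, 5% CO2. MTS/PMS was added for 1.5 h and absorbance read at 498 nm. OD values were converted to control percentages, and CC50 was obtained by logarithmic interpolation. Values are medians ± absolute deviation of at least three independent assays.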
(Tetrazolium assays rely on reduction of a dye to a coloured formazan, in cell work by metabolically active cells.)

The subject of data set [2] is Chikungunya virus. Kind of data set: Antiviral activity against Chikungunya virus Indian Ocean strain 899 infected in African green monkey Vero cells assessed as protection against virus-induced cytopathic effect after 5 days by MTS assay. To be noted: Indian Ocean strain 899, Vero, 120 h. The format is functional, organism-based.
A short description of data set [3]: Inhibition of ZIKV N-terminal His6-tagged NS5 protein expressed in Escherichia coli using (Poly U) RNA template […] in presence of ATP by picogreen dye based assay. More on the design: species or system Zika virus.
Data set [4] is described as follows: Inhibition of DENV2 N-terminal His6-tagged NS5 protein expressed in Escherichia coli using (Poly U) RNA template […] in presence of ATP by picogreen dye based assay. More on the design: species or system dengue virus type 2.
Data set [5] can be described thus: Inhibition of ZIKV N-terminal His6-tagged NS5 protein expressed in Escherichia coli using (Poly U) RNA template […] in presence of ATP/Triton-X-100 by picogreen dye based assay. More on the design: species or system Zika virus.
The nature of data set [6]: Inhibition of DENV2 N-terminal His6-tagged NS5 protein expressed in Escherichia coli using (Poly U) RNA template […] in presence of ATP/Triton-X-100 by picogreen dye based assay. More on the design: species or system dengue virus type 2.
The nature of data set [7]: Inhibition of GTP-bodipy binding to ZIKV N-terminal His6-tagged NS5 protein expressed in Escherichia coli after 15 mins by fluorescence polarization assay. More on the design: species or system Zika virus. Particulars: read-out: Kd(app). The gist of the method:
(§1)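 Buffer was 50 mM Tris pH 7.5, 50 mM NaCl, 0.01% NP40 and 1 mM DTT, with 50 nM GTP-bodipy. NS5 was 300 nM for DENV-2 and 150 nM for ZIKV, with seven compound concentrations in 5% DMSO. Plates were incubated 15 min at room temperature, and fluorescence polarization was read at 485/520 nm after background subtraction. Kdapp was curve-fitted from triplicates in a single experiment.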
In general terms: Fluorescence polarisation rises when a labelled molecule tumbles more slowly, as on binding a larger partner.

Data set [8] in a line: Inhibition of GTP-bodipy binding to DENV2 N-terminal His6-tagged NS5 protein expressed in Escherichia coli after 15 mins by fluorescence polarization assay. More on the design: species or system dengue virus type 2. To be noted: read-out: Kd(app). The gist of the method:
as §1

A short description of data set [9]: Selectivity index, ratio of CC50 for African green monkey Vero cells to EC50 for Chikungunya virus Indian Ocean strain 899 infected in African green monkey Vero cells. The format is toxicity. To be noted: read-out: Ratio CC50/EC50. The gist of the method: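 SI is CC50 (Vero) divided by EC50 (CHIKV) from the same 5-day MTS assay. For CC50, uninfected Vero A cells were exposed to the same compound concentrations. CC50 is the concentration reducing viable cells by 50%, by logarithmic interpolation of OD 498 nm control percentages. Median of ≥3 independent assays.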

As to `CC1(C)Oc2c(c(=O)[nH]c3ccccc23)[C@H]2[C@@H](Cl)[C@](C)(O)CC[C@@H]21`, the CC50 (usually the concentration at which the toxic effect on the cells reaches its halfway point) in data set [1] is more than 288 µM. Also, the EC50 (in general, the concentration giving half of the maximal effect) in data set [2] is more than 288 µM.

As to `Cn1c2c(c(=O)c3ccccc31)[C@H]1[C@@H](Cl)[C@](C)(O)CC[C@@H]1C(C)(C)O2`, the CC50 in [1] is more than 277 µM. Also, in [2], the EC50 is more than 277 µM.

As to `CO[C@]12Oc3c(cc4c(c3C)C(=O)C(=O)c3cc(C)c(O)cc3-4)O[C@H]1c1c(cc(O)c3cc(C)c(O)cc13)C(C)(C)C2=O`, the CC50 in data set [1] is more than 172 µM. For the same compound, in data set [2], the EC50 is more than 172 µM. The IC50 (in general, the concentration that gives 50% inhibition) in data set [3] is 8.1 µM; in data set [4], 12.1 µM; in data set [5], 36 µM; in data set [6] it was 67.2 µM. In addition, the values for the Kd in data set [7] and in data set [8] were 32.1 µM and 9.3 µM, respectively.

On to `Nc1ncnc2c1ncn2[C@@H]1O[C@H](COP(=O)(O)OP(=O)(O)OP(=O)(O)O)C[C@H]1O`, for which the IC50 in data set [3] was 0.14 µM; in data set [4], 0.07 µM.

`C=C(C)[C@@]12OC3(c4ccccc4)O[C@@H]1[C@@H]1[C@@H]4O[C@]4(CO)[C@@H](O)[C@@]4(O)[C@@H](C[C@H](C)[C@@H]4OC(=O)c4ccccc4)[C@@]1(O3)[C@](C)(O)[C@@H]2OC(=O)c1ccccc1` gave a CC50 in [1] of 52 µM. Moreover, the EC50 in [2] was 10 µM. Besides, in data set [9], the selectivity ratio is 5. The IC50 in data set [3] and in [4] was more than 69 µM in each case.

Turning to `Cn1c(=O)c2c(c3ccccc31)OC(C)(C)[C@H]1CC[C@@](C)(O)[C@H](Cl)[C@H]21`, in data set [1], the CC50 is more than 208 µM. The EC50 in data set [2] was more than 277 µM. In addition, the IC50 in data set [3] was more than 138 µM; in data set [4], more than 119 µM.

Regarding `COc1cc2c(C)c3c(cc2c2cc(O)c(C)cc12)O[C@H]1c2c(cc(O)c4cc(C)c(O)cc24)C(C)(C)C(=O)[C@@]1(OC)O3`, the CC50 in data set [1] was more than 172 µM. Also, in data set [2], the EC50 was more than 86 µM. Besides, the IC50 is 4.8 µM in [3], 4.5 µM in [4], more than 100 µM in [5] and more than 100 µM in data set [6]. Besides, the Kd in data set [7] and in data set [8] was more than 100 µM each time.

Take `COc1cc2c(C)c3c(cc2c2cc(O)c(C)cc12)O[C@H]1c2c(cc(O)c4cc(C)c(O)cc24)C(C)(C)C(=O)[C@]1(OC)O3`: in data set [1], the CC50 was more than 129 µM. Further, the EC50 in data set [2] is more than 172 µM. Besides, the IC50 in data set [3] is 8.1 µM; in data set [4] it was 9.1 µM; in data set [5], more than 100 µM; in [6], more than 100 µM. Moreover, the Kd in data set [7] and in [8] was more than 100 µM each time.

As for `COc1cc2c3c(cc(O)c2cc1C)C(C)(C)C(=O)[C@@]1(OC)Oc2c(cc4c(cc(OC)c5cc(C)c(OC)cc54)c2C)O[C@@H]31`, the IC50 in data set [3] was 13.6 µM; in [4], 21.7 µM; in data set [5], more than 100 µM; in [6] it was more than 100 µM. Also, the Kd in data set [7] and in data set [8] was more than 100 µM throughout.

`C=C(C)[C@@]12OC3(c4ccccc4)O[C@@]4([C@H]([C@H]1O)[C@@H]1O[C@]1(CO)[C@@H](O)[C@@]1(O)[C@H]4C[C@H](C)[C@@H]1OC(=O)c1ccccc1)[C@](C)(O3)[C@@H]2OC(=O)c1ccccc1` registered a CC50 in data set [1] of 49 µM. Further, the EC50 in [2] was 4.4 µM. Further, the selectivity ratio in data set [9] was 11. Further, the half-maximal inhibitory concentration (IC50) in [3] and in data set [4] was more than 69 µM in each case.

In the case of `COc1cc2c3c(cc(O)c2cc1C)C(C)(C)C(=O)[C@@]1(OC)Oc2c(cc4c(cc(OC)c5cc(C)c(O)cc54)c2C)O[C@@H]31`, the IC50 in data set [3] was 10.9 µM; in [4] it was 14.5 µM; in data set [5], more than 100 µM; in [6], more than 100 µM. Moreover, the Kd in data set [7] and in data set [8] was more than 100 µM in each case.

Consider `COc1cc2c3c(cc(O)c2cc1C)C(C)(C)C(=O)[C@]1(OC)Oc2c(cc4c(cc(OC)c5cc(C)c(OC)cc54)c2C)O[C@@H]31`, for which the IC50 in data set [3] is 12.7 µM; in [4], 17.8 µM; in [5], more than 100 µM; in data set [6] it was more than 100 µM. The Kd in [7] and in data set [8] was more than 100 µM in each case.

As to `CC(=O)OCn1c(=O)c2c(c3ccccc31)OC(C)(C)[C@H]1CC[C@@](C)(O)[C@H](Cl)[C@H]21`, the CC50 in [1] is more than 239 µM. In data set [2], the EC50 was more than 239 µM. The IC50 in data set [3] is more than 138 µM; in data set [4] it was more than 119 µM.
